The list is not random: actives were taken first. Their share in the collection is about 2.7%.
OX1R antag-1 – blocks the human orexin 1 receptor | OX1R-expressing cells, FRET antagonist read-out | inhibition, % at 6.6 µM | 330,000 compounds, 1.8% hits | AID 485270 | O43613; in the data active = inhibition mostly above about 38%, no sharp cut-off; inactive = mostly below about 40%;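 note: 0% = agonist challenge alone and 100% = reference antagonist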
OXTR ag – agonists of human oxytocin receptor | 320,000 compounds, 0.32% hits | activation, % at 3 µM | CHO-OTR cells, Fluo-8 calcium fluorescence; normalized: DMSO 0%, oxytocin 100% | AID 2435 | P30559;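 active = activation above the mean of all tested compounds plus 3 SD, cutoff set per screening run, cut at about 20% in these data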;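 note: peak over basal fluorescence ratio from a 100 s FLIPR kinetic read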
Target sequence (P30559 whole entry, looked up): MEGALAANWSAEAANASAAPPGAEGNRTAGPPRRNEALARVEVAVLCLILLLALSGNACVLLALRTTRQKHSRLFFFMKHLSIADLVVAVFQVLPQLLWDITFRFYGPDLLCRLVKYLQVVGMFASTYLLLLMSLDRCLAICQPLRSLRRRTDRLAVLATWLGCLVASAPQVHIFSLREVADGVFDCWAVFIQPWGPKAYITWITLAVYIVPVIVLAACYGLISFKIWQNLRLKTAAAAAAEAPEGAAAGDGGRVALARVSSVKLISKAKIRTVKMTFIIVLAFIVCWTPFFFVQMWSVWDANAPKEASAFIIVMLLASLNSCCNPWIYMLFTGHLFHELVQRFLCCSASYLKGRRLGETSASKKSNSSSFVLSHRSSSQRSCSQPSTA
OXTR potentiate – human OXTR potentiation; 320,000 compounds, 0.061% hits; activation, % at 3 µM; CHO-OTR cells, Fluo-8 calcium fluorescence, potentiator mode; 0% = oxytocin EC15, 100% = EC100; AID 2445;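 active = activation above that plate's cutoff, the mean activation of tested compounds plus 3 SD, cut at about 6.6% in these data, passing the limit was not always enough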;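 note: 100% uses oxytocin at 75 nM as the full agonist control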
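assay system = CHO-OTR cells, human receptor | schedule = compound 6 min at room temperature before oxytocin, 100 s read | detection = Fluo-8 intracellular calcium fluorescence, ex 470-495, em 515-575 nm | evaluation = normalized max/min fluorescence ratio, % activation | control set = EC15 oxytocin alone as 0%, 75 nM oxytocin (EC100) as 100%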
CHO parental Ca – counter-screen for OX1R antagonists: effect in parental CHO cells; parental CHO-K1, ATP-induced calcium, Fluo-8 fluorescence; 330,000 compounds, 0.63% hits; inhibition, % at 5.6 µM;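 active = inhibition above that plate's mean sample inhibition plus 3 SD, cut at about 26% in these data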;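 note: 0% = ATP-challenged DMSO wells and 100% = DMSO wells without ATP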
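Test system: untransfected parental CHO cell line. Compound: one dose, 5.6 µM nominal. Detection: intracellular calcium via Fluo-8 no-wash fluorescent dye. Measure: % inhibition. Benchmarks: ATP-challenged DMSO wells low, unchallenged DMSO wells high.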
OX1R antag-2 – human HCRTR1 antagonism. O43613. CHO/OX1R cells, Fluo-8 calcium fluorescence, orexin A. inhibition, % at 5 µM. 330,000 compounds, 0.43% hits. AID 434989;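 active = inhibition above its plate's threshold, mean inhibition of all tested compounds on the plate plus 3 SD, cut at about 37% in these data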;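 note: 0% = orexin A challenge wells and 100% = SB-334867-A antagonist wells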
V1R ag counter – V1a receptor agonism, counter-screen for OXTR agonists. CHO-V1R cells, Fluo-8 calcium fluorescence, agonist mode; 0% DMSO, 100% 3 nM vasopressin. activation, % at 3 µM. 320,000 compounds, 0.25% hits. AID 2797;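 active = activation above the mean activation of all tested compounds plus 3 SD, per screening run, cut at about 20% in these data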;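 note: signal is peak over basal fluorescence ratio across a 100 second FLIPR read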
Active calls of the source: *; . = no result shown.

SMILES | OX1R antag-1 | OXTR ag | OXTR potentiate | CHO parental Ca | OX1R antag-2 | V1R ag counter
CCCCCCCCCCOC(=O)Cn1c(COc2ccc(Cl)cc2)[n+](C)c2ccccc21 | 7 | 17 | -11 | 33* | 21 | 18
COc1cccc(NC(=O)C(=O)NCC2CCCN2S(=O)(=O)c2ccccc2)c1 (centres undefined) | 45 | 0 | -6 | -21 | -17 | -1
Cc1c(C(=O)N/N=C/c2cccnc2)sc(=S)n1C | 60 | 1 | -14 | -2 | 16 | 1
COCCNC(=O)c1c(CS(=O)(=O)c2ccccc2)noc1C(=O)NCc1ccccc1 | 27 | 0 | -7 | -15 | -30 | 0
CCOC(=O)C(=Cc1ccc(-c2ccsc2C(=O)OC)o1)C(=O)OCC | 21 | -1 | -3 | -8 | -20 | -1
COc1ccccc1NC(=O)c1ccccc1C(=O)Nc1ccccc1OC | 22 | -1 | 0 | -14 | -21 | 0
COc1ccc(-c2cc(C(=O)Nc3cc(Cl)ccc3O)no2)cc1 | -8 | 1 | -3 | -5 | -20 | 0
O=C(CN1C(=O)c2cccc3cccc(c23)C1=O)N1CCCCCC1 | 56* | 0 | -2 | -11 | 6 | 0
CNC(=O)c1c(C)noc1C | 10 | 0 | -8 | -15 | -4 | 0
CCCCC(CC)CO (centres undefined) | 7 | 2 | 0 | -5 | -9 | 1
O=C(Nc1ccc(-n2ccc(C(F)(F)F)n2)cc1)Nc1cccc(Cl)c1 | 31 | 12 | -15 | 22 | 57* | 10
CC1CC(=O)Nc2ccccc2N1C(=O)CSc1ccc2ccccc2n1 (centres undefined) | 1 | 3 | 0 | -6 | -19 | 1
CCOc1ccc(C(=O)NC2CC(=O)N(c3ccc4c(c3)OCCO4)C2)cc1 (centres undefined) | -1 | -1 | 7 | -39 | -29 | 1
O=C(CCCN1C(=O)S/C(=C\c2ccccc2)C1=O)NNC(=O)c1ccccc1O | 56* | 11 | -16 | 7 | 1 | 9
CN(CC(=O)Nc1ccc(Cl)c(Cl)c1)C(=O)c1cccc2cccnc12 | 10 | 5 | -8 | -19 | -19 | 9
COc1cc(/C=C2\CC/C(=C\c3cc(OC)c(O)c(OC)c3)C2=O)cc(OC)c1O | 90* | 0 | -7 | -21 | 13 | 0
COc1ccccc1NC(=O)c1ccccc1NC(=O)c1cccs1 | 21 | -1 | 1 | -22 | -28 | 0
CN(CC(=O)Nc1ccc(F)c(F)c1)S(=O)(=O)c1cccc2nsnc12 | 63* | 4 | -15 | -6 | -14 | 4
O=C(Nc1nc2ccccc2[nH]1)NC1CCCCC1 | 25 | 5 | -13 | 3 | -29 | 6
O=C1/C(=C\c2ccc(O)cc2)SC(=S)N1c1cccnc1 | 12 | 15 | -15 | 58* | 23 | 20
O=C(OCc1cc(=O)n2c(n1)sc1ccccc12)c1ccc(O)cc1O | 63* | 1 | -16 | -17 | -2 | 2
CC(N=Cc1cc([N+](=O)[O-])ccc1O)c1ccccc1 (centres undefined) | 28 | 2 | -8 | -14 | -12 | 4
O=C(NCC(=O)N1CCN(C(=O)c2ccccc2)CC1)c1ccc(Cl)cc1Cl | 1 | 0 | -7 | -6 | -23 | 0
COC(=O)[C@H](CC(C)C)N(Cc1ccccc1)S(=O)(=O)N(Cc1ccccc1)[C@@H](CC(C)C)C(=O)OC | 8 | 1 | -7 | 15 | 17 | 2
CC(OC(=O)CN1C(=O)c2ccccc2C1=O)C(=O)N(C)c1ccccc1 (centres undefined) | 14 | 1 | -9 | -8 | -19 | 1
SMILES | OX1R antag-1 | OXTR ag | OXTR potentiate | CHO parental Ca | OX1R antag-2 | V1R ag counter
COc1cc(OC)c(C(=O)OCC(=O)Nc2ccccc2Cl)cc1OC | 11 | 8 | -1 | -4 | -23 | 2
CN(Cc1ccccc1)C(=O)C1CCN(S(=O)(=O)c2ccc3nc4c(c(C(=O)O)c3c2)CCCC4)CC1 | 14 | -1 | -3 | -12 | 14 | 0
Cc1ccc(S(=O)(=O)N(C)C)cc1NC(=O)C(C)OC(=O)c1cc[n+]([O-])cc1 (centres undefined) | 6 | 1 | -10 | -3 | -4 | 1
COc1ccc2cc(C(=O)N3CCCC(Nc4ccc(F)cc4)C3)n(C)c2c1 (centres undefined) | 40 | 2 | -5 | -18 | -17 | 6
O=S(=O)(c1cccc(F)c1)N1CCN(c2nc(-c3cccnc3)nc3ccccc23)CC1 | 19 | 1 | -5 | -17 | -6 | 0
O=[N+]([O-])c1ccc2c(OCc3nnc(-c4ccccc4Br)o3)ncnc2c1 | 49* | 0 | -9 | -15 | -14 | 2
Cc1cc(/C=C2/SC(=S)N(c3cccc(C(F)(F)F)c3)C2=O)c(C)n1-c1cccnc1 | 25 | 16 | -11 | 50* | 23 | 13
CNS(=O)(=O)c1cc(Nc2ncnc3sccc23)ccc1C | 63* | 1 | -23 | 4 | 19 | 5
COC(=O)C(/C=N/OCc1ccc([N+](=O)[O-])cc1)NC(=O)c1cccc(Cl)c1 (centres undefined) | 17 | 32* | -20 | 11 | 18 | 38*
CCOc1ccccc1C(=O)Nc1ccsc1C(=O)OC | 69* | -2 | 5 | -15 | -20 | -1
O=c1oc2ccccc2c(O)c1/C=C1\C=Nc2ccccc21 | 73* | 4 | -12 | 8 | -19 | 4
CC(=O)N(CN1C(=O)c2ccc([N+](=O)[O-])cc2C1=O)c1cccc(C(=O)O)c1 | 52* | 0 | -3 | 13 | 1 | 0
O=C1OC(CC(=O)N(Cc2nnc(-c3ccc(Cl)cc3)o2)C2CC2)c2ccccc21 (centres undefined) | 8 | 0 | -2 | -44 | -18 | 0
COc1ccccc1NS(=O)(=O)c1cccc(NC(=O)Nc2cccc(Cl)c2)c1 | 46 | 13 | -18 | 30* | 29 | 9
CC(=O)Nc1cccc(-c2csc(Nc3ccccn3)n2)c1 | 61* | -2 | -12 | -12 | -10 | -1
CC1(c2ccc(OC(F)F)cc2)NC(=O)N(CC(=O)c2ccc3c(c2)OCO3)C1=O (centres undefined) | 9 | 41* | -22 | 10 | -14 | 39*
CC(Oc1ccc2ccc(=O)oc2c1)C(=O)NC(Cc1c[nH]c2ccc(O)cc12)C(=O)O (centres undefined) | 6 | 0 | -1 | -4 | -6 | 1
COCCNC(=O)CCC(=O)NNc1nc2ccccc2c2nc(-c3ccccc3)nn12 | 72* | 0 | -16 | -3 | 6 | 0
COc1cc2c(cc1NC(=O)CCCN1C(=O)CCC1=O)oc1ccccc12 | 37 | -1 | -16 | -13 | -11 | 0

High-throughput results from PubChem BioAssay.
